From ChEMBL document CHEMBL4689842, “EUbOPEN Chemogenomics Library wave 1” (2021)
Values joined by “and” are separate entries in the source; they are usually repeats but may differ in a detail not shown here. Identical values can stand only once.

Test system: Fibroblast
Test: Multiplex assay against human fibroblast
Format: toxicity, cell-based
In short: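 Cells stained live at seeding with Hoechst33342, BioTracker Green Microtubule Cytoskeleton Dye, MitoTracker Red and Annexin V Alexa Fluor 680 were imaged on a CQ1 microscope at 37°C and 5% CO2 after compound addition. Their classification by CellPathfinder machine-learning gating ran from Hoechst high-intensity objects versus normal cells, to healthy, pyknosed or fragmented nuclei among normal cells, to mitotic or apoptotic among pyknosed cells. Tubulin, mitochondrial-mass and membrane-permeability phenotypes are per cents of healthy-nucleus cells.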

[1] = 12 h, 1 µM, compound concentration 1 uM, replicate 1
[2] = 12 h, 1 µM, compound concentration 1 uM, replicate 2
[3] = 12 h, 10 µM, compound concentration 10 uM, replicate 1
[4] = 12 h, 10 µM, compound concentration 10 uM, replicate 2
[5] = 24 h, 1 µM, compound concentration 1 uM, replicate 1
[6] = 24 h, 1 µM, compound concentration 1 uM, replicate 2
[7] = 24 h, 10 µM, compound concentration 10 uM, replicate 1
[8] = 24 h, 10 µM, compound concentration 10 uM, replicate 2
[9] = 48 h, 10 µM, compound concentration 10 uM, replicate 1
[10] = 48 h, 10 µM, compound concentration 10 uM, replicate 2

Cl.O=C(c1ccc(Nc2nccc(-c3cc4ccccc4s3)n2)cc1)N1CCC(N2CCCC2)CC1
Population Apoptotic (%) [1]: 84%
Population Fragmented Nuclei (%) [1]: 42%
Population Healthy Nuclei (%) [1]: 48%
Population Hoechst High Intensity Objects (%) [1]: 21%
Population Membrane Permeable-Phenotype (%) [1]: 4%
Population Mitochondria Different-Phenotype (%) [1]: 10%
Population Mitotic Cells (%) [1]: 15%
Population Normal (%) [1]: 78%
Population Pyknosed Nuclei (%) [1]: 9%
Population Tubulin-Different-Phenotype (%) [1]: 14%
Total Cell Count [1]: 260
Population Apoptotic (%) [2]: 55%
Population Fragmented Nuclei (%) [2]: 53%
Population Healthy Nuclei (%) [2]: 32%
Population Hoechst High Intensity Objects (%) [2]: 36%
Population Membrane Permeable-Phenotype (%) [2]: 0%
Population Mitochondria Different-Phenotype (%) [2]: 9%
Population Mitotic Cells (%) [2]: 44%
Population Normal (%) [2]: 63%
Population Pyknosed Nuclei (%) [2]: 13%
Total Cell Count [2]: 102
Population Apoptotic (%) [3]: 73% and 44%
Population Fragmented Nuclei (%) [3]: 31% and 33%
Population Healthy Nuclei (%) [3]: 16% and 12%
Population Hoechst High Intensity Objects (%) [3]: 19% and 12%
Population Mitochondria Different-Phenotype (%) [3]: 26% and 36%
Population Mitotic Cells (%) [3]: 26% and 55%
Population Normal (%) [3]: 80% and 87%
Population Pyknosed Nuclei (%) [3]: 52% and 53%
Population Tubulin-Different-Phenotype (%) [3]: 66% and 53%
Total Cell Count [3]: 115 and 265
Population Apoptotic (%) [4]: 93% and 82%
Population Fragmented Nuclei (%) [4]: 35% and 54%
Population Healthy Nuclei (%) [4]: 7% and 10%
Population Hoechst High Intensity Objects (%) [4]: 21% and 38%
Population Membrane Permeable-Phenotype (%) [4]: 50% and 42%
Population Mitochondria Different-Phenotype (%) [4]: 100% and 57%
Population Mitotic Cells (%) [4]: 6% and 17%
Population Normal (%) [4]: 78% and 61%
Population Pyknosed Nuclei (%) [4]: 57% and 34%
Population Tubulin-Different-Phenotype (%) [4]: 100% and 57%
Total Cell Count [4]: 73 and 108
Population Apoptotic (%) [5]: 76%
Population Fragmented Nuclei (%) [5]: 44%
Population Healthy Nuclei (%) [5]: 47%
Population Hoechst High Intensity Objects (%) [5]: 23%
Population Membrane Permeable-Phenotype (%) [5]: 4%
Population Mitochondria Different-Phenotype (%) [5]: 3%
Population Mitotic Cells (%) [5]: 23%
Population Normal (%) [5]: 76%
Population Pyknosed Nuclei (%) [5]: 8%
Population Tubulin-Different-Phenotype (%) [5]: 10%
Total Cell Count [5]: 340
Population Apoptotic (%) [6]: 0%
Population Fragmented Nuclei (%) [6]: 60%
Population Healthy Nuclei (%) [6]: 34%
Population Hoechst High Intensity Objects (%) [6]: 32%
Population Membrane Permeable-Phenotype (%) [6]: 8%
Population Mitochondria Different-Phenotype (%) [6]: 20%
Population Mitotic Cells (%) [6]: 100%
Population Normal (%) [6]: 67%
Population Pyknosed Nuclei (%) [6]: 5%
Population Tubulin-Different-Phenotype (%) [6]: 32%
Total Cell Count [6]: 108
Population Apoptotic (%) [7]: 71%
Population Fragmented Nuclei (%) [7]: 43% and 48%
Population Hoechst High Intensity Objects (%) [7]: 16% and 20%
Population Membrane Permeable-Phenotype (%) [7]: 33% and 14%
Population Mitochondria Different-Phenotype (%) [7]: 22% and 14%
Population Mitotic Cells (%) [7]: 28%
Population Normal (%) [7]: 83% and 79%
Population Pyknosed Nuclei (%) [7]: 46% and 48%
Population Tubulin-Different-Phenotype (%) [7]: 66% and 71%
Total Cell Count [7]: 112 and 297
Population Apoptotic (%) [8]: 88% and 100%
Population Fragmented Nuclei (%) [8]: 66% and 26%
Population Hoechst High Intensity Objects (%) [8]: 45% and 31%
Population Membrane Permeable-Phenotype (%) [8]: 50% and 100%
Population Mitotic Cells (%) [8]: 11% and 0%
Population Normal (%) [8]: 54% and 68%
Population Pyknosed Nuclei (%) [8]: 29% and 58%
Population Tubulin-Different-Phenotype (%) [8]: 50% and 87%
Total Cell Count [8]: 105 and 76
Population Apoptotic (%) [9]: 91%
Population Fragmented Nuclei (%) [9]: 55%
Population Healthy Nuclei (%) [9]: 24%
Population Hoechst High Intensity Objects (%) [9]: 49%
Population Membrane Permeable-Phenotype (%) [9]: 33%
Population Mitochondria Different-Phenotype (%) [9]: 33%
Population Mitotic Cells (%) [9]: 8%
Population Normal (%) [9]: 50%
Population Pyknosed Nuclei (%) [9]: 19%
Population Tubulin-Different-Phenotype (%) [9]: 66%
Total Cell Count [9]: 120
Population Apoptotic (%) [10]: 50%
Population Fragmented Nuclei (%) [10]: 78%
Population Healthy Nuclei (%) [10]: 17%
Population Hoechst High Intensity Objects (%) [10]: 50%
Population Membrane Permeable-Phenotype (%) [10]: 62%
Population Mitochondria Different-Phenotype (%) [10]: 12%
Population Mitotic Cells (%) [10]: 50%
Population Normal (%) [10]: 49%
Population Pyknosed Nuclei (%) [10]: 4%
Population Tubulin-Different-Phenotype (%) [10]: 62%
Total Cell Count [10]: 93
